{"source": "ChEMBL document CHEMBL4229443", "about": "“Activation studies with amines and amino acids of the α-carbonic anhydrase from the pathogenic protozoan Trypanosoma cruzi” (Bioorg Med Chem, 2018)", "compound": "N[C@@H](Cc1c[nH]c2ccccc12)C(=O)O", "assay": "Activation of Trypanosoma cruzi CA assessed as Kcat at 10 uM preincubated for 15 mins followed by CO2 addition by stopped-flow assay (reference value: 1.2 10^6/s)", "outline": "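kcat of recombinant TcCA measured with 10 µM activator after 15 min pre-incubation at room temperature. Stopped-flow CO2 hydration in 10 mM Hepes pH 7.5 with 0.1 M Na2SO4 and 0.2 mM phenol red (557 nm), 25 °C. Initial velocities from the first 5–10% of the reaction, uncatalyzed rate subtracted. Mean of at least three determinations.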"}
{"protein": "Carbonic anhydrase-like protein, putative (Trypanosoma cruzi (strain CL Brener)), Q4CVY4 (protein) MTCGIRRGEGREGSKMVKAVIFSLLCLHVHALMSPVSAENGYTTAGLPREKPQGPQWGYTNLTAWPKLCQTGKQQSPVSFSELQPNEVVHRKDMGPLVFSRDCKFAAEKTSLKIENEVNTISVRFIPLDDPTNKFPSLCTVRDPTDPDSPEYHLVSMHFHSPAEHVLPCANPDAELHLVFAHTQQSRQPHLMVVVVQLVASDKINSTSVAALKHILLDGSLPPKRAVTTCTLTENMTIAGFLPQSGSYFAYNGSLTTPPCTEGVLFVVLTSPQIISKTALERLVEAFQRARPGNHNGNHRPTQPLNGRVVYHFVDMHHMNYSMCMRDMENHHTNSSQMAGMSGAMQHMNCSMCMRNMENHHKNSSQMEGMSGAMQHMNCSMCMRNMENHHKNSSQMAGMSGAMQHMNCSMCMRNMENHHTNSSQMAGMSGAMQHMNCSMCMRNMENHHKNSSQMAGMSGAMQHMNCSMCMRNMENHHTNSSQMAGMSGAMQHMNCSMCMRNMENHHTNSSQMAGMSGAMQHMNCSMCMRNMENHHKNSSQMEGMSSEEMSMMERSANESSGAQLAGLASEENATNTSSAPANKWPHQFNSRERLFLIAAALVLLLVTFILYRWRNSSARETETESLFRSHEGYGTTNP", "values": [{"measurement": "kcat", "result": 7.8, "unit": "×10⁶ /s"}]}
